Test results reported in publication PMC8268672 (Bioorganic Chemistry, 2021).
In brackets after ≈: the same amount, converted by molar mass. Like-named read-outs stand apart in the source and are kept apart here.

Assays:
[1] = tested on: Aspergillus niger (NCIM 2191); experiment: Agar disk diffusion, inhibition zone; assay type: cell-based; conditions: 100 µg/8 mm disc, triplicate, mean ± SD
Summary of the method: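 For the fungal strain, discs soaked in test compound solution (DMSO stock diluted with distilled water) sat on seeded Mueller-Hinton agar. Clotrimazole was the reference. Incubation ran 48 h at 35 °C, in triplicate. Zone of growth inhibition recorded in mm as the mean diameter around each disc.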

Coxsackie virus B4 = experiment: CPE reduction assay in Vero cells; assay type: cell-based; conditions: Enterovirus B, read-out: Antiviral EC50, Coxsackie virus B4
Human Coronavirus (229E) = experiment: CPE reduction assay in HEL cells; assay type: cell-based; conditions: read-out: Antiviral EC50, Human Coronavirus (229E)
[2] = tested on: Madin Darby canine kidney (MDCK) cells; conditions: dog
[3] = tested on: Influenza A/H1N1 A/Ned/378/05; experiment: CPE reduction assay in MDCK cells; assay type: cell-based; conditions: Influenza A virus
[4] = tested on: Pseudomonas aeruginosa (MCCB 0035); experiment: Agar disk diffusion, inhibition zone; assay type: cell-based; conditions: 100 µg/8 mm disc, triplicate, mean ± SD
MT4 cells = conditions: MT4 cell cultures; colorimetric MTT cell viability assay
Para-influenza-3 virus = experiment: CPE reduction assay in Vero cells; assay type: cell-based, Parainfluenza-3 virus; conditions: Vero, read-out: Antiviral EC50, Para-influenza-3 virus
[5] = tested on: Lactobacillus casei (NCIM-2651); experiment: Agar disk diffusion, inhibition zone; assay type: cell-based; conditions: 100 µg/8 mm disc, triplicate, mean ± SD
[6] = tested on: Candida albicans (NCIM 2087); experiment: MIC, broth microdilution; assay type: cell-based; conditions: NCIM2087, read-out: Minimum inhibitory concentration (MIC), CA
Summary of the method: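 CLSI broth microdilution in Sabouraud liquid medium, with test compound two-fold serially diluted from 512 to 0.25. Fungal broth culture grown 24 h at 35 °C to 0.5 McFarland turbidity, then adjusted with sterile solution to a final […] inoculum. MIC expressed in µg/mL.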

Influenza B B/Ned/537/05 = experiment: CPE reduction assay in MDCK cells; assay type: cell-based; conditions: Influenza B virus, read-out: Antiviral EC50, Influenza B B/Ned/537/05, MTS
Reovirus-1 = experiment: CPE reduction assay in Vero cells; assay type: cell-based; conditions: read-out: Antiviral EC50, Reovirus-1
[7] = tested on: Cryptococcus neoformans (ATCC 9011); experiment: Agar disk diffusion, inhibition zone; assay type: cell-based; conditions: 100 µg/8 mm disc, triplicate, mean ± SD
[8] = tested on: Pseudomonas aeruginosa (MCCB 0035); experiment: MIC, broth microdilution; assay type: cell-based; conditions: read-out: Minimum inhibitory concentration (MIC), PA
Summary of the method: (§1)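 Broth microdilution per CLSI in Mueller-Hinton broth, using two-fold serial dilutions of test compound and reference drugs from 512 to 0.25. Bacterial broth cultures were grown 2-6 h to 0.5 McFarland turbidity, then diluted with sterile solution to the final inoculum. MIC is reported in µg/mL.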

[9] = tested on: Klebsiella aerogenes (NCIM-2098); experiment: Agar disk diffusion, inhibition zone; assay type: cell-based; conditions: 100 µg/8 mm disc, triplicate, mean ± SD
[10] = tested on: Bacillus cereus (NCIM-2458); experiment: Agar disk diffusion, inhibition zone; assay type: cell-based; conditions: 100 µg/8 mm disc, triplicate, mean ± SD
[11] = tested on: Candida albicans (NCIM 2087); experiment: Agar disk diffusion, inhibition zone; assay type: cell-based; conditions: 100 µg/8 mm disc, triplicate, mean ± SD
[12] = tested on: Staphylococcus aureus (ATCC 29213); experiment: Agar disk diffusion, inhibition zone; assay type: cell-based; conditions: 100 µg/8 mm disc, triplicate, mean ± SD
Summary of the method: (§2)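 Agar disk diffusion on Mueller-Hinton agar plates seeded with a standard bacterial suspension. Test compound stock in DMSO, diluted with distilled water; 8 mm sterile filter-paper discs soaked in the solution. Ampicillin was the reference. Plates incubated at 35 °C for 24 h, in triplicate. Read-out is the average inhibition-zone diameter (mm) around each disc.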

[13] = tested on: Bacillus cereus (NCIM-2458); experiment: MIC, broth microdilution; assay type: cell-based; conditions: NCIM2458, read-out: Minimum inhibitory concentration (MIC), BC
Summary of the method: as §1

Vero cells = conditions: Vero cell cultures; microscopically detectable alteration of normal cell morphology
[14] = tested on: Streptococcus pneumonia (ATCC 49619); experiment: Agar disk diffusion, inhibition zone; assay type: cell-based; conditions: 100 µg/8 mm disc, triplicate, mean ± SD
[15] = tested on: Escherichia coli (ATCC 8739); experiment: MIC, broth microdilution; assay type: cell-based; conditions: ATCC8739, read-out: Minimum inhibitory concentration (MIC), EC
Summary of the method: as §1

Yellow Fever virus = experiment: microbe, parasite or virus in culture; assay type: cell-based; conditions: Yellow fever virus, Vero, read-out: Antiviral EC50, Yellow Fever virus
Vaccinia virus = experiment: microbe, parasite or virus in culture; assay type: cell-based; conditions: Orthopoxvirus vaccinia, HEL, read-out: Antiviral EC50, Vaccinia virus
[16] = tested on: Escherichia coli (ATCC 8739); experiment: Agar disk diffusion, inhibition zone; assay type: cell-based; conditions: 100 µg/8 mm disc, triplicate, mean ± SD
Summary of the method: as §2

[17] = tested on: Aspergillus niger (NCIM 2191); experiment: MIC, broth microdilution; assay type: cell-based; conditions: NCIM2191, read-out: Minimum inhibitory concentration (MIC), AN
Summary of the method: (§3)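 Antifungal MICs by CLSI broth microdilution in Sabouraud liquid medium. Test compounds and standard drugs are serially diluted two-fold from 512 to 0.25. The fungal broth culture is grown 24 h at 35 °C to a 0.5 McFarland turbidity, then adjusted with sterile solution to the final inoculum.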

[18] = tested on: Cryptococcus neoformans (ATCC 9011); experiment: MIC, broth microdilution; assay type: cell-based; conditions: ATCC9011, read-out: Minimum inhibitory concentration (MIC), CN
Summary of the method: as §3

[19] = tested on: Salmonella typhimurium (NCIM-2501); experiment: Agar disk diffusion, inhibition zone; assay type: cell-based; conditions: 100 µg/8 mm disc, triplicate, mean ± SD
Punta Toro virus = experiment: CPE reduction assay in Vero cells; assay type: cell-based; conditions: read-out: Antiviral EC50, Punta Toro virus
[20] = tested on: Aspergillus fumigatus (NCIM 2081); experiment: Agar disk diffusion, inhibition zone; assay type: cell-based; conditions: 100 µg/8 mm disc, triplicate, mean ± SD
[21] = tested on: Staphylococcus aureus (ATCC 29213); experiment: MIC, broth microdilution; assay type: cell-based; conditions: ATCC29213, read-out: Minimum inhibitory concentration (MIC), SA
Summary of the method: (§4)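 Antibacterial MICs by CLSI broth microdilution in Mueller-Hinton broth. Test compounds and standard drugs are serially diluted two-fold from 512 to 0.25. The bacterial broth culture is grown 2-6 h to a 0.5 McFarland turbidity, then adjusted with sterile solution to the final inoculum.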

[22] = tested on: Influenza A/H3N2 A/HK/7/87; experiment: CPE reduction assay in MDCK cells; assay type: cell-based; conditions: Influenza A virus
[23] = tested on: Klebsiella aerogenes (NCIM-2098); experiment: MIC, broth microdilution; assay type: cell-based; conditions: NCIM2098, read-out: Minimum inhibitory concentration (MIC), KA
Summary of the method: as §4

[24] = tested on: Aspergillus fumigatus (NCIM 2081); experiment: MIC, broth microdilution; assay type: cell-based; conditions: NCIM2081, read-out: Minimum inhibitory concentration (MIC), AF
Summary of the method: as §3

Sindbis virus = experiment: CPE reduction assay in Vero cells; assay type: cell-based; conditions: read-out: Antiviral EC50, Sindbis virus
[25] = tested on: Human embryonic lung (HEL) cells; conditions: HEL cell cultures; microscopically detectable alteration of normal cell morphology
Adeno virus-2 = experiment: CPE reduction assay in HEL cells; assay type: cell-based; conditions: read-out: Antiviral EC50, Adeno virus-2
[26] = read-out: Antiviral EC50, Influenza A/H1N1 A/Ned/378/05, MTS
[27] = read-out: Antiviral EC50, Influenza A/H1N1 A/Ned/378/05, visual CPE score
[28] = read-out: Antiviral EC50, Influenza A/H3N2 A/HK/7/87, MTS
[29] = read-out: Antiviral EC50, Influenza A/H3N2 A/HK/7/87, visual CPE score

Compound	Diameter of growth inhibition zone, AN [1] [mm]	EC50 (Coxsackie virus B4) [µM]	EC50 (Human Coronavirus (229E)) [µM]	Cytotoxicity, Minimum cytotoxic conc. [2] [µM]	EC50 [3, 26] [µM]	EC50 [3, 27] [µM]	Diameter of growth inhibition zone, PA [4] [mm]	Minimum cytotoxic conc. (MT4 cells) [µM]	EC50 (Para-influenza-3 virus) [µM]	Diameter of growth inhibition zone, LC [5] [mm]	MIC [6] [µg/mL]	EC50 (Influenza B B/Ned/537/05) [µM]	EC50 (Reovirus-1) [µM]	Diameter of growth inhibition zone, CN [7] [mm]	MIC [8] [µg/mL]	Diameter of growth inhibition zone, KA [9] [mm]	Diameter of growth inhibition zone, BC [10] [mm]	Diameter of growth inhibition zone, CA [11] [mm]	Diameter of growth inhibition zone, SA [12] [mm]	MIC [13] [µg/mL]	also measured
Cc1ccc(S(=O)(=O)N2C(=O)CSC2c2ccccc2)cc1 (stereo not drawn) [5a, 3-[(4-Methylphenyl)sulfonyl]-2-phenyl-1,3-thiazolidin-4-one]	10.1 ± 1.1	> 100	> 100	>100	> 100	> 100	12.5 ± 0.6	>125	> 100	10 ± 0.4	64 (≈ 192 µM)	> 100	> 100	8.2 ± 0.5	128 (≈ 384 µM)	07 ± 1.74	08 ± 0.4	10.8 ± 2.3	13.8 ± 0.9	128 (≈ 384 µM)	Minimum cytotoxic conc. (Vero cells): >100 µM; Diameter of growth inhibition zone, SP [14]: 08 ± 0.8 mm; MIC [15]: 64 µg/mL (≈ 192 µM); EC50 (Yellow Fever virus): > 100 µM; EC50 (Vaccinia virus): > 100 µM; Diameter of growth inhibition zone, EC [16]: 13.2 ± 1.1 mm; MIC [17]: 32 µg/mL (≈ 96 µM); MIC [18]: 128 µg/mL (≈ 384 µM); Diameter of growth inhibition zone, ST [19]: 07 ± 1.5 mm; EC50 (Punta Toro virus): > 100 µM; Diameter of growth inhibition zone, AF [20]: 10.2 ± 1.2 mm; MIC [21]: 64 µg/mL (≈ 192 µM); EC50 [22, 28]: > 100 µM; EC50 [22, 29]: > 100 µM; MIC [23]: > 256 µg/mL; MIC [24]: 64 µg/mL (≈ 192 µM); EC50 (Sindbis virus): > 100 µM; Minimum cytotoxic conc. [25]: >100 µM; EC50 (Adeno virus-2): > 100 µM
Cc1ccc(S(=O)(=O)N2C(=O)CSC2c2ccccc2F)cc1 (stereo not drawn) [5h, 2-(2-Fluorophenyl)-3-[(4-methylphenyl)sulfonyl]-1,3-thiazolidin-4-one]	12 ± 0.66	> 100	> 100	>100	> 100	> 100	20 ± 0.6	111	> 100	19 ± 1.2	32 (≈ 91.1 µM)	> 100	> 100	19 ± 1.1	8 (≈ 22.8 µM)	10 ± 0.5	14 ± 0.62	15 ± 0.56	19 ± 1.1	16 (≈ 45.5 µM)	Minimum cytotoxic conc. (Vero cells): >100 µM; Diameter of growth inhibition zone, SP [14]: 10 ± 1.7 mm; MIC [15]: 4 µg/mL (≈ 11.4 µM); EC50 (Yellow Fever virus): > 100 µM; EC50 (Vaccinia virus): > 100 µM; Diameter of growth inhibition zone, EC [16]: 23.8 ± 0.9 mm; MIC [17]: 32 µg/mL (≈ 91.1 µM); MIC [18]: 8 µg/mL (≈ 22.8 µM); Diameter of growth inhibition zone, ST [19]: 14 ± 1.3 mm; EC50 (Punta Toro virus): > 100 µM; Diameter of growth inhibition zone, AF [20]: 15 ± 1.2 mm; MIC [21]: 8 µg/mL (≈ 22.8 µM); EC50 [22, 28]: > 100 µM; EC50 [22, 29]: > 100 µM; MIC [23]: 64 µg/mL (≈ 182 µM); MIC [24]: 16 µg/mL (≈ 45.5 µM); EC50 (Sindbis virus): > 100 µM; Minimum cytotoxic conc. [25]: >100 µM; EC50 (Adeno virus-2): > 100 µM
